The values that follow come from ChEMBL document CHEMBL3045055, “Synthesis and antifungal activities of carabrol ester derivatives” (J Agric Food Chem, 2012).

A word on the IC50: it is the concentration that gives 50% inhibition.

Converted amounts (≈) assume the structure as drawn.

For this assay, the system named is Colletotrichum lagenaria. Nature of the assay: Antifungal activity against Colletotrichum lagenaria assessed as inhibition of spore germination at 24 +/- 1 degC for 8 hr (plant disease: on leaf and fruit). The class given is functional, organism-based. In short, it runs like this:
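C. lagenarium isolate (Accession No. 36199, Agricultural Culture Collection of China) grown 2 weeks at 25 ± 1 °C on PDA. Conidia flooded off with sterile water, filtered through cheesecloth, and suspended in water with 0.1% (v/v) Tween 20 at 1.0 × 10^6 spore/mL by hemocytometer. Samples dissolved in methanol, diluted with sterile water to test solutions; spore germination inhibition read, IC50 derived.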
For the compound `C=C1C(=O)O[C@@H]2C[C@]3(C)C(CCC(C)OC(=O)c4ccccc4I)[C@@H]3C[C@H]12` (some centres undefined) [CARABRYL 2-IODOBENZOATE], the IC50 was 39 µg/mL (≈ 81.3 µM).

Consider `C=C1C(=O)O[C@@H]2C[C@]3(C)C(CCC(C)OC(=O)c4cccc(OC)c4OC)[C@@H]3C[C@H]12` (some centres undefined) [CARABRYL 2,3-DIMETHOXYBENZOATE], for which the IC50 was found to be 35.8 µg/mL (≈ 86.3 µM).

Consider `C=C1C(=O)O[C@@H]2C[C@]3(C)C(CCC(C)OC(=O)CCc4c[nH]c5ccccc45)[C@@H]3C[C@H]12` (some centres undefined) [CARABRYL 3-INDOLEPROPIONATE], for which the IC50 was found to be 12.8 µg/mL (≈ 30.4 µM).

Consider `C=C1C(=O)O[C@@H]2C[C@]3(C)C(CCC(C)OC(=O)c4cccc(OC)c4)[C@@H]3C[C@H]12` (some centres undefined) [CARABRYL 3-METHOXYBENZOATE], for which the IC50 came to 49.4 µg/mL (≈ 129 µM).

With `C=C1C(=O)O[C@@H]2C[C@]3(C)C(CCC(C)OC(=O)c4ccc(OC)c(OC)c4)[C@@H]3C[C@H]12` (some centres undefined) [CARABRYL 3,4-DIMETHOXYBENZOATE], the IC50 was 33 µg/mL (≈ 79.5 µM).

In the case of `C=C1C(=O)O[C@@H]2C[C@]3(C)C(CCC(C)OC(=O)c4ccccc4OC)[C@@H]3C[C@H]12` (some centres undefined) [CARABRYL 2-METHOXYBENZOATE], the half-inhibitory concentration (IC50) came out at 46.1 µg/mL (≈ 120 µM).

As for `C=C1C(=O)O[C@@H]2C[C@]3(C)C(CCC(C)OC(=O)c4ccccc4Br)[C@@H]3C[C@H]12` (some centres undefined) [CARABRYL 2-BROMOBENZOATE], the concentration for half-maximal inhibition (IC50) turned out to be 29.2 µg/mL (≈ 67.3 µM).

On to `C=C1C(=O)O[C@@H]2C[C@]3(C)C(CCC(C)OC(=O)c4ccc(OC)cc4)[C@@H]3C[C@H]12` (some centres undefined) [CARABRYL 4-METHOXYBENZOATE], for which the half-inhibitory concentration (IC50) turned out to be 47.5 µg/mL (≈ 123 µM).

On to `C=C1C(=O)O[C@@H]2C[C@]3(C)C(CCC(C)OC(=O)c4ccc(I)cc4)[C@@H]3C[C@H]12` (some centres undefined) [CARABRYL 4-IODOBENZOATE], for which the IC50 was determined as 33.5 µg/mL (≈ 69.7 µM).

Turning to `C=C1C(=O)O[C@@H]2C[C@]3(C)C(CCC(C)OC(=O)CCCC)[C@@H]3C[C@H]12` (some centres undefined) [CARABRYL N-PENTANOATE], the IC50 came to 31.2 µg/mL (≈ 93.3 µM).

Turning to `C=C1C(=O)O[C@@H]2C[C@]3(C)C(CCC(C)OC(C)=O)[C@@H]3C[C@H]12` (some centres undefined) [CARABRYL ACETATE], the IC50 was 10.8 µg/mL.

Consider `C=C1C(=O)O[C@@H]2C[C@]3(C)C(CCC(C)OC(=O)c4cccnc4Cl)[C@@H]3C[C@H]12` (some centres undefined) [CARABRYL 2-CHLORONICOTINATE], for which the IC50 stood at 4.62 µg/mL (≈ 11.8 µM).

Turning to `C=C1C(=O)O[C@@H]2C[C@]3(C)C(CCC(C)OC(=O)c4ccc(F)cc4)[C@@H]3C[C@H]12` (some centres undefined) [CARABRYL 4-FLUOROBENZOATE], the concentration for half-maximal inhibition (IC50) came to 21.2 µg/mL (≈ 57 µM).

On to `C=C1C(=O)O[C@@H]2C[C@]3(C)C(CCC(C)OC(=O)/C=C/c4ccc(OC)c(OC)c4)[C@@H]3C[C@H]12` (some centres undefined), for which the IC50 was determined as 25.1 µg/mL (≈ 56.9 µM).

For `C=C1C(=O)O[C@@H]2C[C@]3(C)C(CCC(C)OC(=O)/C=C/c4ccc([N+](=O)[O-])cc4)[C@@H]3C[C@H]12` (some centres undefined), the IC50 is 22.8 µg/mL (≈ 53.7 µM).

Take `C=C1C(=O)O[C@@H]2C[C@]3(C)C(CCC(C)OC(=O)c4cccs4)[C@@H]3C[C@H]12` (some centres undefined) [CARABRYL 2-THIOPHENECARBOXYLATE]: the IC50 amounted to 30.8 µg/mL (≈ 85.5 µM).

For the compound `C=C1C(=O)O[C@@H]2C[C@]3(C)C(CCC(C)OC(=O)CCl)[C@@H]3C[C@H]12` (some centres undefined) [CARABRYL CHLOROACETATE], the 50% inhibitory concentration (IC50) is 4.51 µg/mL (≈ 13.8 µM).

`N#Cc1c(Cl)c(Cl)c(Cl)c(C#N)c1Cl` [CHLOROTHALONIL]: the IC50 stood at 0.87 µg/mL (≈ 3.27 µM).

`C=C1C(=O)O[C@@H]2C[C@]3(C)C(CCC(C)OC(=O)c4cccc5ccccc45)[C@@H]3C[C@H]12` (stereo partly drawn) [CARABRYL ALPHA-NAPHTHYLCARBOXYLATE]: the IC50 was 23.3 µg/mL (≈ 57.6 µM).

As for `C=C1C(=O)O[C@@H]2C[C@]3(C)C(CCC(C)OC(=O)c4cccc(Br)c4)[C@@H]3C[C@H]12` (some centres undefined) [CARABRYL 3-BROMOBENZOATE], the IC50 stood at 36.7 µg/mL (≈ 84.7 µM).

Take `C=C1C(=O)O[C@@H]2C[C@]3(C)C(CCC(C)OC(=O)CCc4ccccc4)[C@@H]3C[C@H]12` (some centres undefined) [CARABRYL 3-PHENYLPROPANOATE]: the IC50 worked out at 13.2 µg/mL (≈ 34.6 µM).

Turning to `C=C1C(=O)O[C@@H]2C[C@]3(C)C(CCC(C)OC(=O)CC)[C@@H]3C[C@H]12` (some centres undefined) [CARABRYL PROPANOATE], the IC50 was found to be 23.3 µg/mL (≈ 76 µM).

Regarding `C=C1C(=O)O[C@@H]2C[C@]3(C)C(CCC(C)OC(=O)c4ccc(C#N)cc4)[C@@H]3C[C@H]12` (some centres undefined) [CARABRYL 4-CYANOBENZOATE], the IC50 is 2.7 µg/mL (≈ 7.12 µM).

As for `C=C1C(=O)O[C@@H]2C[C@]3(C)C(CCC(C)OC(=O)c4cnc(C)cn4)[C@@H]3C[C@H]12` (some centres undefined), the half-inhibitory concentration (IC50) was 20.5 µg/mL (≈ 55.3 µM).

For `C=C1C(=O)O[C@@H]2C[C@]3(C)C(CCC(C)OC(=O)c4cccc(Cl)c4)[C@@H]3C[C@H]12` (some centres undefined) [CARABRYL 3-CHLOROBENZOATE], the 50% inhibitory concentration (IC50) came out at 26.7 µg/mL (≈ 68.7 µM).

As for `C=C1C(=O)O[C@@H]2C[C@]3(C)C(CCC(C)OC(=O)c4ccccc4C)[C@@H]3C[C@H]12` (some centres undefined) [CARABRYL 2-METHYLBENZOATE], the IC50 is 52.3 µg/mL (≈ 142 µM).

Regarding `C=C1C(=O)O[C@@H]2C[C@]3(C)C(CCC(C)OC(=O)c4ccccc4OCC)[C@@H]3C[C@H]12` (some centres undefined) [CARABRYL 2-ETHOXYBENZOATE], the IC50 came to 41.6 µg/mL (≈ 104 µM).

For the compound `C=C1C(=O)O[C@@H]2C[C@]3(C)C(CCC(C)OC(=O)/C=C/c4ccccc4)[C@@H]3C[C@H]12` (some centres undefined) [CARABRYL 3-PHENYLACRYLATE], the IC50 was 33.2 µg/mL (≈ 87.3 µM).

In the case of `C=C1C(=O)O[C@@H]2C[C@]3(C)C(CCC(C)OC(=O)c4ccc(Cl)cc4)[C@@H]3C[C@H]12` (some centres undefined) [CARABRYL 4-CHLOROBENZOATE], the IC50 is 31.8 µg/mL (≈ 81.8 µM).

As to `C=C1C(=O)O[C@@H]2C[C@]3(C)C(CCC(C)OC(=O)CCCCCCCCCCC)[C@@H]3C[C@H]12` (some centres undefined) [CARABRYL LAURATE], the IC50 is 33.6 µg/mL (≈ 77.7 µM).

As for `C=C1C(=O)O[C@@H]2C[C@]3(C)C(CCC(C)OC(=O)c4ccc(C(C)C)cc4)[C@@H]3C[C@H]12` (some centres undefined) [CARABRYL 4-ISOPROPYLBENZOATE], the IC50 was 2.82 µg/mL (≈ 7.11 µM).

On to `C=C1C(=O)O[C@@H]2C[C@]3(C)C(CCC(C)OC(=O)c4ccncc4)[C@@H]3C[C@H]12` (some centres undefined) [CARABRYL ISONICOTINATE], for which the IC50 amounted to 4.31 µg/mL (≈ 12.1 µM).

Regarding `C=C1C(=O)O[C@@H]2C[C@]3(C)C(CCC(C)OC(=O)c4cccnc4)[C@@H]3C[C@H]12` (some centres undefined) [CARABRYL NICOTINATE], the IC50 is 8.26 µg/mL (≈ 23.2 µM).

As to `C=C1C(=O)O[C@@H]2C[C@]3(C)C(CCC(C)OC(=O)CCC)[C@@H]3C[C@H]12` (some centres undefined) [CARABRYL N-BUTYRATE], the concentration for half-maximal inhibition (IC50) turned out to be 20.8 µg/mL (≈ 65 µM).

On to `C=C1C(=O)O[C@@H]2C[C@]3(C)C(CCC(C)OC(=O)Cc4ccc(Br)cc4)[C@@H]3C[C@H]12` (some centres undefined) [CARABRYL 4-BROMOPHENYLACETATE], for which the IC50 is 44.4 µg/mL (≈ 99.3 µM).

With `C=C1C(=O)O[C@@H]2C[C@]3(C)C(CCC(C)OC(=O)c4cccc(F)c4)[C@@H]3C[C@H]12` (some centres undefined) [CARABRYL 3-FLUOROBENZOATE], the IC50 came to 30.4 µg/mL (≈ 81.7 µM).

With `C=C1C(=O)O[C@@H]2C[C@]3(C)C(CCC(C)OC(=O)Cc4cccc5ccccc45)[C@@H]3C[C@H]12` (stereo partly drawn) [CARABRYL ALPHA-NAPHTHYLACETATE], the IC50 stood at 30.3 µg/mL (≈ 72.3 µM).

As to `C=C1C(=O)O[C@@H]2C[C@]3(C)C(CCC(C)OC(=O)/C=C/C=C/C)[C@@H]3C[C@H]12` (some centres undefined) [CARABRYL 2,4-HEXADIENOATE], the IC50 was found to be 8.41 µg/mL (≈ 24.4 µM).

Regarding `C=C1C(=O)O[C@@H]2C[C@]3(C)C(CCC(C)OC(=O)c4ccc(Br)cc4)[C@@H]3C[C@H]12` (some centres undefined) [CARABRYL 4-BROMOBENZOATE], the IC50 was 31.3 µg/mL (≈ 72.2 µM).
